For seven compounds, Activity results are on record in ChEMBL document CHEMBL1157438, “Maleimide and maleic anhydride derivatives from the mycelia of Antrodia cinnamomea and their nitric oxide inhibitory activities in macrophages” (2008).

The subject of test [1] is RAW264.7. The test can be described thus: Cell viability of LPS-stimulated mouse RAW264.7 cells after 24 hrs by MTT assay. The class given is functional. Details: concentration or dose not given beside the values. In a few lines: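 Cells cultured as for the nitrite assay (DMEM/10% FBS, medium renewed at 24 h) and exposed to compounds at 0–20 µg/mL plus LPS 1 µg/mL for 24 h. MTT (5 mg/mL stock in PBS, 10 µL per 100 µL culture) added for 4 h at 37 °C, formazan dissolved in DMSO, read at 550 nm; untreated cells set as 100%. Mean ± SD, three experiments in triplicate.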
(In general: Tetrazolium dyes change colour on reduction, which living cells bring about.)

The test system of test [2] is RAW264.7. The test can be described thus: Antiinflammatory activity in mouse RAW264.7 cells assessed as inhibition of LPS-induced NO production by measuring nitrite level after 24 hrs. Type of test: functional. In a few lines: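 RAW264.7 cells in DMEM with 10% heat-inactivated FBS, 37 °C, 5% CO2, 96-well; medium renewed after 24 h, then compounds (0, 1, 5, 10 or 20 µg/mL) added with LPS 1 µg/mL for 24 h. Supernatant mixed 1:1 with Griess reagent, 10 min room temperature, nitrite read at 540 nm. Mean ± SD of three experiments, each in triplicate.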

Take `CC(=O)ON1C(=O)C(CC(C)C)=C(c2ccc(OCC=C(C)C)cc2)C1=O` [ANTROCINNAMOMINS A]: the values for the Activity with RAW264.7 [1] and with RAW264.7 [2] were 91.1% and 12.5 µM, respectively.

Turning to `CC(C)CC1=C(c2ccc(O)cc2)C(=O)N(O)C1=O` [ANTROCINNAMOMIN B], the Activity in the test on RAW264.7 [1] is 82.2%; with RAW264.7 [2], 18 µM.

As for `CC(C)=CCOc1ccc(C2=C(CC(C)C)C(=O)OC2=O)cc1`, the Activity worked out at 67.9% with RAW264.7 [1] and 20.8 µM with RAW264.7 [2].

As to `CC(C)=CCOc1ccc(C2=C(CC(C)C)C(=O)N(O)C2=O)cc1`, the Activity in the test on RAW264.7 [1] was found to be 86.8%; with RAW264.7 [2] it was 18.3 µM.

Consider `CC(C)CC1=C(c2ccc(O)cc2)C(=O)OC1=O` [ANTROCINNAMOMIN C], for which the Activity amounted to 76.3% with RAW264.7 [1] and 21.8 µM in the test on RAW264.7 [2].

Turning to `CC(C)=CCOc1ccc(C2=C(CC(C)C)C(=O)NC2=O)cc1`, the Activity in the test on RAW264.7 [1] was 69.1%; in the test with RAW264.7 [2], 10.6 µM.

As to `CC(C)=CCOc1ccc(C2=C(CC(C)C)C(O)OC2=O)cc1` (centres undefined) [ANTROCINNAMOMIN D], the Activity stood at 88.2% with RAW264.7 [1] and 20 µM with RAW264.7 [2].
